These molecules were tested against Prolyl endopeptidase (Sus scrofa, UniProt P23687) (assay: In vitro inhibitory activity against prolyl endopeptidase (PEP)).
How it was run: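 Pig kidney PEP, partially purified. Substrate Z-Gly-Pro-p-nitroanilide at 0.26 mM in dioxane with 0.2 M phosphate buffer. Inhibitor is added in DMSO over a range of concentrations, then enzyme (0.05 units/mL). Incubation 20 min at 37 °C, with p-nitroaniline read at 405 nm. IC50 (n = 3-6) is estimated from the inhibitor concentration vs activity curve.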

Sequence of Prolyl endopeptidase (P23687 whole entry): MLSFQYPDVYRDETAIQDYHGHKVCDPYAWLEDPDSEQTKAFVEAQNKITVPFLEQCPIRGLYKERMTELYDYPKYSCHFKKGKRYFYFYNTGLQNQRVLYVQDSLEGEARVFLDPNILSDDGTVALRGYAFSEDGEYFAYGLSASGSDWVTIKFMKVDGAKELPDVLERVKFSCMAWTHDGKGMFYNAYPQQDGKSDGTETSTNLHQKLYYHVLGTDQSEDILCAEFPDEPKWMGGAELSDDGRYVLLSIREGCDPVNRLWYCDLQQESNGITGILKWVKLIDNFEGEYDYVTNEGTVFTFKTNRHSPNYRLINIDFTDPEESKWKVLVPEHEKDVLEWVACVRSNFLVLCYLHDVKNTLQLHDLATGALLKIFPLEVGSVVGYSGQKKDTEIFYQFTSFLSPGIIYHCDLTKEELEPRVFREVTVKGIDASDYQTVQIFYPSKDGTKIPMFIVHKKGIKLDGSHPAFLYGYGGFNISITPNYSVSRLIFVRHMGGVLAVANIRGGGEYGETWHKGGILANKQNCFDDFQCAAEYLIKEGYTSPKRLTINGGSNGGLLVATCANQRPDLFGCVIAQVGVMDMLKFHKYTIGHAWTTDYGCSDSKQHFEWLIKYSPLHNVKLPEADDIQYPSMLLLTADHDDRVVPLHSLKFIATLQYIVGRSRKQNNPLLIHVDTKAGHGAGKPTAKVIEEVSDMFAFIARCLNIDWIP

Structure (SMILES)	IC50 [nM]
O=C(c1nc2ccccc2s1)[C@@H]1CCCN1C(=O)[C@@H]1CCCN1C(=O)CCCc1ccccc1	4
O=C(c1nc2ccccc2s1)[C@@H]1CCCN1C(=O)[C@@H]1CCCN1C(=O)OCc1ccccc1	5
O=C(c1cncnc1)[C@@H]1CCCN1C(=O)[C@@H]1CCCN1C(=O)CCCc1ccccc1	61
O=C(c1ccccn1)[C@@H]1CCCN1C(=O)[C@@H]1CCCN1C(=O)CCCc1ccccc1	6.9
O=C(C1=NCCS1)[C@@H]1CCCN1C(=O)[C@@H]1CCCN1C(=O)CCCc1ccccc1	3.8
O=C(c1cccnc1)[C@@H]1CCCN1C(=O)[C@@H]1CCCN1C(=O)CCCc1ccccc1	2290
O=C(c1cncs1)[C@@H]1CCCN1C(=O)[C@@H]1CCCN1C(=O)CCCc1ccccc1	1090
O=C([C@@H]1CCCN1C(=O)CCCc1ccccc1)N1CCCC1C(O)c1nccs1 (some centres not stated)	16100
O=C(c1cccs1)[C@@H]1CCCN1C(=O)[C@@H]1CCCN1C(=O)OCc1ccccc1	2020
O=C(c1nccs1)C1CCCN1C(=O)C1CCCN1C(=O)OCc1ccccc1 (configuration not stated)	8.5
CCOC(=O)C(=O)C1CCCN1C(=O)[C@@H]1CCCN1C(=O)CCCc1ccccc1 (some centres not stated)	10.3
O=C(c1cccs1)[C@@H]1CCCN1C(=O)[C@@H]1CCCN1C(=O)CCCc1ccccc1	1260
O=C(c1ncc[nH]1)[C@@H]1CCCN1C(=O)[C@@H]1CCCN1C(=O)CCCc1ccccc1	9
O=C(c1nc2ncccc2o1)[C@@H]1CCCN1C(=O)[C@@H]1CCCN1C(=O)CCCc1ccccc1	5.5
O=C(c1ccc[nH]1)[C@@H]1CCCN1C(=O)[C@@H]1CCCN1C(=O)CCCc1ccccc1	21300
O=C(c1nc2ccccc2o1)[C@@H]1CCCN1C(=O)[C@@H]1CCCN1C(=O)CCCc1ccccc1	5.6
O=C(c1cscn1)[C@@H]1CCCN1C(=O)[C@@H]1CCCN1C(=O)CCCc1ccccc1	6.2

Reference: ChEMBL document CHEMBL1127369, “Synthesis and structure-activity relationships of peptidyl alpha-keto heterocycles as novel inhibitors of prolyl endopeptidase” (J Med Chem, 1994)
